Two compounds from article PMC7699308 (Biochemistry, 2020) can be followed below.

A short description of data set [1]: Ion mobility mass spectrometry, collision cross sections. The class given is physicochemical. The settings on record: for CCS, 1^+2 ion: charge +2, 100 mM ammonium acetate pH 7.5. In a few lines:
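Lyophilized peptide dissolved in DMSO at 3.2 mM, held 24 hrs at room temperature, then diluted 100-fold in 100 mM ammonium acetate pH 7.5 and directly infused for ion-mobility MS. m/z 350-5000 calibrated with cesium iodide. CCS calibrated daily with polyethylene oxide and tryptic cytochrome c peptides. TWCCS N2→He derived from reduced mobilities in nitrogen using helium calibrant values. Triplicate runs on different days.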

Data set [2] in a line: Thioflavin T kinetic assay of amyloid formation. The class given is physicochemical. The settings on record: 16 μM peptide, 32 μM ThT, pH 7.4, 25°C, one week (seven days). In outline:
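HFIP peptide stocks, quantified by A280, were lyophilized 24 hrs and resuspended in 10 mM phosphate, 140 mM KCl, pH 7.4, with 32 μM thioflavin T. Peptide was 16 μM in the main assays and 100 μM in the supplementary set. Run at 25°C without shaking, triplicate wells. Fluorescence read at ex 450/em 485 nm every ten minutes. T50 is the time to half-maximal ThT fluorescence.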

Data set [3] is described as follows: Cytotoxicity dose response, statements of the text not split by assay. The settings on record: rat. It is filed as cell-based.
Where [4] appears, read: monomer, TWCCS N2→He, triplicate on different days.

Bridges are numbered along the chain shown (N, C = ends). Where no end group is shown, it is not given here.

By EC50 is commonly meant the concentration giving half of the maximal effect. A low value points to greater potency. Regarding `CC[C@H](C)[C@H](NC(=O)[C@H](C)NC(=O)CNC(=O)[C@H](Cc1ccccc1)NC(=O)[C@H](CC(N)=O)NC(=O)[C@H](CC(N)=O)NC(=O)[C@H](CO)NC(=O)[C@H](CO)NC(=O)[C@H](Cc1c[nH]cn1)NC(=O)[C@@H](NC(=O)[C@H](CC(C)C)NC(=O)[C@H](Cc1ccccc1)NC(=O)[C@H](CC(N)=O)NC(=O)[C@H](C)NC(=O)[C@H](CC(C)C)NC(=O)[C@H](CCCNC(=N)N)NC(=O)[C@H](CCC(N)=O)NC(=O)[C@@H](NC(=O)[C@H](C)NC(=O)[C@@H]1CSSC[C@H](NC(=O)[C@@H](N)CCCCN)C(=O)N[C@@H](CC(N)=O)C(=O)N[C@@H]([C@@H](C)O)C(=O)N[C@@H](C)C(=O)N[C@@H]([C@@H](C)O)C(=O)N1)[C@@H](C)O)C(C)C)C(=O)N[C@@H](CC(C)C)C(=O)N[C@@H](CO)C(=O)N[C@@H](CO)C(=O)N[C@H](C(=O)N[C@@H](CC(N)=O)C(=O)N[C@H](C(=O)NCC(=O)N[C@@H](CO)C(=O)N[C@@H](CC(N)=O)C(=O)N[C@H](C(=O)N[C@@H](Cc1ccc(O)cc1)C(N)=O)[C@@H](C)O)C(C)C)[C@@H](C)O` [hIAPP, human islet amyloid polypeptide], the “CCS, 2^+4 ion” value in data set [1] (dimer, charge +4, triplicate on different days) is recorded as 864.0 ± 9.9 Å^2. The “CCS, 2^+5 ion, second conformation” value in data set [1] (dimer, charge +5, lower line of the two conformations, triplicate) is on record as 863.0 ± 21.1 Å^2. In data set [1] (setting [4]), the “CCS, 1^+2 ion” value was 544.7 ± 4.6 Å^2. The “CCS, 1^+3 ion” value in data set [1] (monomer, charge +3, TWCCS N2→He, triplicate on different days) is recorded as 551.1 ± 8.1 Å^2. Also, the “CCS, 1^+4 ion, second (compact) conformation” value in data set [1] (monomer, charge +4, lower line of the two conformations, triplicate) is reported as 552.9 ± 12.2 Å^2. Moreover, the “Increase in ThT fluorescence over the time course of the study” value in data set [2] was “showed an increase in ThT fluorescence”. The compound also displayed a 50% effective concentration (EC50) at 24 h in data set [3] of 27 to 48.1 µM.
Regarding “IAPPA25P S28P: an A25P S28P analog of IAPP (KCNTATCATQRLANFLVHSSNNFGPILPSTNVGSNTY; disulfide 2-7; not fully specified (C-terminus); ends not checked; UniProt P10997 34-70, looked up, variant A25P S28P)”, the “CCS, 1^+2 ion” value in data set [1] (setting [4]) stood at 550.5 ± 3.8 Å^2. In addition, the “Increase in ThT fluorescence over the time course of the study” value in data set [2] is “showed no increase in ThT fluorescence”.
